{
  "source": "paper PMC3889329",
  "about": "(Diabetes Therapy, 2013)",
  "test_system": "patients with type 2 diabetes mellitus",
  "assay": "Urine volume and micturition frequency",
  "assay_type": "in vivo, human",
  "method_in_brief": "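Urine volume and micturition frequency were recorded under controlled fluid intake, with oral once-daily dosing of test compound or placebo taken with 240 mL water. Dosing was a single dose on day 1, then days 3–9. Placebo was given within each dose group at a 3:1 active:placebo randomization.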",
  "note": "“Also recorded” adds a separate entry of the source.",
  "data": [
    {"smiles": "OC[C@H]1O[C@@H](c2ccc(Cl)c(Cc3ccc(O[C@H]4CCOC4)cc3)c2)[C@H](O)[C@@H](O)[C@@H]1O", "note": "[Empagliflozin]", "values": [
      {"measurement": "Mean (SD) micturition day frequency", "setting": "2.5 mg qd, Day 1, day 07:00–18:59", "value": "6.0 (1.2)"},
      {"measurement": "Mean (SD) micturition night frequency", "setting": "2.5 mg qd, Day 1, night 19:00–06:59", "value": "3.7 (1.5)"},
      {"measurement": "Mean (SD) micturition day frequency", "setting": "2.5 mg qd, Day 8, day 07:00–18:59", "value": "6.6 (1.8)"},
      {"measurement": "Mean (SD) micturition night frequency", "setting": "2.5 mg qd, Day 8, night 19:00–06:59", "value": "3.7 (1.2)"},
      {"measurement": "Mean (SD) micturition day frequency", "setting": "2.5 mg qd, Day 9, day 07:00–18:59", "value": "6.4 (1.9)"},
      {"measurement": "Mean (SD) micturition night frequency", "setting": "2.5 mg qd, Day 9, night 19:00–06:59", "value": "3.4 (1.3)"},
      {"measurement": "Mean (SD) micturition day frequency", "setting": "10 mg qd, Day 1, day 07:00–18:59", "value": "8.3 (1.7)"},
      {"measurement": "Mean (SD) micturition night frequency", "setting": "10 mg qd, Day 1, night 19:00–06:59", "value": "3.8 (0.8)"},
      {"measurement": "Mean (SD) micturition day frequency", "setting": "10 mg qd, Day 8, day 07:00–18:59", "value": "6.8 (1.6)"},
      {"measurement": "Mean (SD) micturition night frequency", "setting": "10 mg qd, Day 8, night 19:00–06:59", "value": "4.0 (1.7)"},
      {"measurement": "Mean (SD) micturition day frequency", "setting": "10 mg qd, Day 9, day 07:00–18:59", "value": "8.9 (1.7)"},
      {"measurement": "Mean (SD) micturition night frequency", "setting": "10 mg qd, Day 9, night 19:00–06:59", "value": "3.7 (0.5)"},
      {"measurement": "Mean (SD) micturition day frequency", "setting": "25 mg qd, Day 1, day 07:00–18:59", "value": "7.8 (2.6)"},
      {"measurement": "Mean (SD) micturition night frequency", "setting": "25 mg qd, Day 1, night 19:00–06:59", "value": "4.3 (1.0)"},
      {"measurement": "Mean (SD) micturition day frequency", "setting": "25 mg qd, Day 8, day 07:00–18:59", "value": "7.0 (1.6)"},
      {"measurement": "Mean (SD) micturition night frequency", "setting": "25 mg qd, Day 8, night 19:00–06:59", "value": "4.8 (1.6)"},
      {"measurement": "Mean (SD) micturition day frequency", "setting": "25 mg qd, Day 9, day 07:00–18:59", "value": "8.2 (2.0)"},
      {"measurement": "Mean (SD) micturition night frequency", "setting": "25 mg qd, Day 9, night 19:00–06:59", "value": "4.1 (1.4)"},
      {"measurement": "Mean (SD) micturition day frequency", "setting": "100 mg qd, Day 1, day 07:00–18:59", "value": "7.9 (2.4)"},
      {"measurement": "Mean (SD) micturition night frequency", "setting": "100 mg qd, Day 1, night 19:00–06:59", "value": "3.6 (1.1)"},
      {"measurement": "Mean (SD) micturition day frequency", "setting": "100 mg qd, Day 8, day 07:00–18:59", "value": "6.9 (1.5)"},
      {"measurement": "Mean (SD) micturition night frequency", "setting": "100 mg qd, Day 8, night 19:00–06:59", "value": "4.7 (1.5)"},
      {"measurement": "Mean (SD) micturition day frequency", "setting": "100 mg qd, Day 9, day 07:00–18:59", "value": "8.4 (2.5)"},
      {"measurement": "Mean (SD) micturition night frequency", "setting": "100 mg qd, Day 9, night 19:00–06:59", "value": "3.7 (1.0)"},
      {"measurement": "Change in micturition frequency compared with placebo", "setting": "controlled fluid intake conditions", "value": "no changes in urine volume or micturition frequency; also recorded: no changes to micturition frequency"}
    ]}
  ]
}
